Assay results: publication PMC6977340 (Clinical Pharmacology and Therapeutics, 2019)
≈ marks a conversion by molar mass, not a printed value.

Columns and labels:
[1] = Safety/tolerability, B7991002 multiple-ascending dose study; format: in vivo, human; conditions: doses up to 360 mg q.d. for up to 14 days, healthy young and elderly subjects
How it was run: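 Healthy subjects aged 18–55 and elderly subjects aged 65–85 took oral doses once daily for 14 days, with about 10 per cohort and placebo control. Dosing was fasted on days 1, 7 and 14, otherwise >1 h from breakfast. Investigators recorded adverse events with severity and causality, plus laboratory tests, physical examinations, ECG monitoring and vital signs.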

[2] = system: Aβ42 within the brain and CSF; conditions: acute oral administration ref 36; cited from earlier work
[3] = system: CSF Aβ37; test: PK/PD indirect-response model, CSF Aβ37; format: in vivo, human
How it was run: (§1)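 Population PK/PD fit in NONMEM (FOCE with interaction) for healthy adults. Inputs: serial CSF via lumbar catheter, 2 h predose to 36 h after one fasted oral 150 or 300 mg dose; single lumbar punctures at baseline and day 14 in 40–360 mg q.d. cohorts. Fixed two-compartment PK gave individual plasma concentrations. Indirect-response model: sigmoid inhibition (Aβ40/42) or stimulation (Aβ37/38) of production, with kout turnover. Fixed placebo-drift terms.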

[4] = system: plasma Aβ; test: Plasma Aβ levels after single doses; format: in vivo, human; conditions: following single doses
[5] = system: Aβ42, Aβ40, Aβ37 and Aβ38; conditions: cited from earlier work
[6] = Plasma pharmacokinetics, B7991001 single-ascending dose incl. food effect; format: in vivo, human; conditions: 120 mg fed vs fasted
[7] = Plasma and CSF pharmacokinetics, B7991002 multiple dose; format: in vivo, human; conditions: for PF-06648671 concentration in CSF, mean: day 14, nonelderly
[8] = system: CSF Aβ38; test: PK/PD indirect-response model, CSF Aβ38; format: in vivo, human
How it was run: as §1

[9] = system: CSF Aβ42; test: PK/PD indirect-response model, CSF Aβ42; format: in vivo, human
How it was run: as §1

[10] = system: CSF Aβ40; test: PK/PD indirect-response model, CSF Aβ40; format: in vivo, human
How it was run: as §1

[11] = system: Notch; conditions: cell-based assays ref 36; cited from earlier work
[12] = system: Aβ38; conditions: cited from earlier work
[13] = system: Aβ42; conditions: cited from earlier work
[14] = system: CSF Aβ40; conditions: multiple-ascending doses over 28 days, healthy subjects ref 32; cited from earlier work
[15] = system: Aβ37; conditions: cited from earlier work
[16] = multiple-ascending doses over 28 days, healthy subjects ref 32
[17] = single dosing, healthy subjects ref 33

Cc1cn(-c2ccc3n(c2=O)CCN([C@@H](C)[C@@H]2CC[C@H](c4cc(F)c(Cl)cc4C(F)(F)F)O2)C3=O)cn1 [PF-06648671, 2‐[(1S)‐1‐{(2S,5R)‐5‐[4‐chloro‐5‐fluoro‐2‐(trifluoromethyl)phenyl]tetrahydrofuran‐2‐yl}ethyl]‐7‐(4‐methyl‐1H‐imidazol‐1‐yl)‐3,4‐dihydro‐2H‐pyrido[1,2‐a]pyrazine‐1,6‐dione]
Safety profile [1]: good safety profile
Effect on Aβ42 in animals [2]: reduced Aβ42 within the brain and CSF
EC50 ([3]; Homo sapiens, read-out: EC50, plasma concentration at half Emax, Aβ37): 1.28 µg/mL (≈ 2.38 µM)
Emax, maximum response achievable, Aβ37 ([3]; PK/PD model estimate): 5.63
k out, first-order turnover constant of Aβ37 ([3]; PK/PD model estimate): 0.0964 h⁻¹
Predicted increase in CSF Aβ37 ([3]; steady state, within simulated dose ranges): ≤ 500%
Rebound effect of plasma Aβ levels over baseline [4]: no rebound effect of plasma Aβ levels over baseline was observed
Effect on Aβ species in cell-based assays [5]: reduced Aβ42 and Aβ40, with concomitant increases in Aβ37 and Aβ38
Delay of median Tmax with food [6]: 3 h
PF-06648671 concentration in CSF, mean ([7]; 40 mg q.d., CV 81%): 3.49 ng/mL
PF-06648671 concentration in CSF, mean ([7]; 360 mg q.d., CV 31%): 27.85 ng/mL
CSF penetration ([7]; CSF:plasma ratio at day 14 about equal to unbound fraction): excellent CSF penetration
EC50 ([8]; Homo sapiens, read-out: EC50, plasma concentration at half Emax, Aβ38): 1.77 µg/mL (≈ 3.28 µM)
k out, first-order turnover constant of Aβ38 ([8]; PK/PD model estimate): 0.144 h⁻¹
Emax, maximum response achievable, Aβ38 ([8]; PK/PD model estimate, large uncertainty): 0.869
Predicted reduction in CSF Aβ42 levels ([9]; 75 mg): 50%
Predicted reduction in CSF Aβ42 levels ([9]; 300 mg): 65%
IC50 ([9]; Homo sapiens, read-out: IC50, plasma concentration at half Imax, Aβ42): 0.421 µg/mL (≈ 0.781 µM)
Imax, maximum inhibition achievable, Aβ42 ([9]; PK/PD model estimate): 0.744
k out, first-order turnover constant of Aβ42 ([9]; PK/PD model estimate): 0.121 h⁻¹
Dose predicted to achieve an average 50% reduction in CSF Aβ42 ([9]; steady state, PK/PD model): 75 mg q.d.
IC50 ([10]; Homo sapiens, read-out: IC50, plasma concentration at half Imax, Aβ40): 1.23 µg/mL (≈ 2.28 µM)
Imax, maximum inhibition achievable, Aβ40 ([10]; PK/PD model estimate): 0.725
k out, first-order turnover constant of Aβ40 ([10]; PK/PD model estimate): 0.0835 h⁻¹
Dose predicted to achieve an average 50% reduction in CSF Aβ40 ([10]; steady state, PK/PD model): 250 mg q.d.
Effect on cleavage of Notch or other substrates [11]: without inhibiting the cleavage of Notch or other substrates

CNc1nc(Nc2ccc(-n3cnc(C)n3)c(OC)c2)nc2c1CC[C@H]2c1ccc(F)cc1 [BMS‐932481]
Increase in CSF Aβ38 [12, 16]: ≤ 69%
Increase in Aβ38 [12, 17]: ≤ 2 fold
Decrease in CSF Aβ42 [13, 16]: up to 77%
Decrease in Aβ42 [13, 17]: up to 50%
Decrease in CSF Aβ40 [14]: ≤ 74%
Increase in CSF Aβ37 [15, 16]: up to 545%
Increase in Aβ37 [15, 17]: up to 12 fold

COc1nc(/C=C/c2nc3n(n2)CCC[C@H]3c2ccccc2C(F)(F)F)ccc1-n1cnc(C)c1 [E2212]
Decrease in Aβ42 AUC0–24 hours values ([13]; single-ascending doses ref 35): up to 44.1%
